Experimental data reported in ChEMBL document CHEMBL4270574, “Methotrexate prodrugs sensitive to reactive oxygen species for the improved treatment of rheumatoid arthritis” (Eur J Med Chem, 2018).
In brackets after ≈: the same amount, converted by molar mass. Activity calls are given as the source filed them. The calls are words filed in the database; no cut-off is given here.

Columns and labels:
Mus musculus [1] = experiment: Toxicity in DBA/1J mouse model of collagen-induced arthritis inflammation assessed as reduction in body weight at 7 mg/kg, ip administered daily for 14 days starting from day 27 post disease onset; type: organism-based; details: in vivo, 336 h
[2] = Chemical stability in 20% DMSO/PBS at 100 uM at 37 degC after 60 mins in absence of H2O2 by RP-UPLC-MS analysis; type: physicochemical; details: buffer, 1 h
Summary of the method: (§1)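 Prodrug at 100 µM in 20% DMSO/PBS (pH 7.4) with diclofenac internal standard was incubated at 37 °C with shaking, with H2O2 at 0.25–10 mM or PBS only (stability control). Samples were taken from 5 min to 24 h. Percent remaining compound and MTX formation were read by RP-UPLC at 306 nm. Runs were in triplicate and t1/2 is given ± SD.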

[3] = Chemical stability in 20% DMSO/PBS at 100 uM at 37 degC after 60 mins in presence of 10 mM H2O2 by RP-UPLC-MS analysis; type: physicochemical; details: buffer, 1 h; summary of the method: as §1
Mus musculus [4] = experiment: Anti-arthritic activity in DBA/1J mouse model of collagen-induced arthritis inflammation assessed as reduction in fore limb swelling at 7 mg/kg, ip administered daily for 14 days starting from day 27 post disease onset and measured 3 times per week from day 18 to 40 […]; type: functional, organism-based
Summary of the method: (§2)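 Male DBA/1J mice (8–9 weeks) were immunized intradermally near the tail base with 100 µg chicken type II collagen in CFA on day -1, with a 50 µg boost on day 21. From day 27 they received daily i.p. dosing in 2% DMSO/PBS for 14 days (n = 8/group). Blinded scoring ran three times weekly, day 18–40, at 0–15 per limb (maximum 60). Mice scoring above 45 were removed. Results are mean ± SEM, tested by one-tailed Mann–Whitney.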

[5] = Half life in human plasma at 37 degC at pH 7.4 by RP-UPLC-MS analysis; type: ADME, cell-free
Summary of the method: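 Reconstituted freeze-dried human plasma was diluted 1:1 with PBS (pH 7.4) and preincubated for 10 min at 37 °C. Compound was added from a 1 mg/mL DMSO stock and incubated at 37 °C. Samples at 0, 0.5, 1, 2, 4 and 8 h were quenched in ice-cold MeCN, centrifuged, and the supernatant analyzed by RP-UPLC-MS. t1/2 is from triplicates ± SD.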

[6] = Thermodynamic solubility in pH 7.4 PBS buffer at 2 mg sonicated for 10 mins followed by incubation at 20 degC for 15 hrs by RP-UPLC-MS analysis; type: physicochemical; details: read-out: Therm_solubility
Summary of the method: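 Solid (2 mg) in 1 mL PBS (pH 7.4) was sonicated, shaken for 15 h at 20 °C and centrifuged. The supernatant was diluted 1:5 in DMF and quantified by RP-UPLC-MS against a 25–125 µg/mL calibration curve. Results are at least three measurements ± SD.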

Mus musculus [7] = experiment: Toxicity in DBA/1J mouse model of collagen-induced arthritis inflammation assessed as reduction in body weight at 8.3 mg/kg, ip administered daily for 14 days starting from day 27 post disease onset; type: organism-based; details: in vivo, 336 h
[8] = Prodrug activation in 20% DMSO/PBS assessed as 0.5 mM H2O2-mediated methotrexate formation by measuring prodrug half life at 100 uM at 37 degC, pH 7.4 by RP-UPLC-MS analysis; type: physicochemical; details: buffer, pH 7.4, 100 µM; summary of the method: as §1
[9] = Prodrug activation in 20% DMSO/PBS assessed as 5 mM H2O2-mediated methotrexate formation by measuring prodrug half life at 100 uM at 37 degC, pH 7.4 by RP-UPLC-MS analysis; type: physicochemical; details: buffer, pH 7.4, 100 µM; summary of the method: as §1
Mus musculus [10] = experiment: Anti-arthritic activity in DBA/1J mouse model of collagen-induced arthritis inflammation assessed as reduction in fore limb swelling at 8.3 mg/kg, ip administered daily for 14 days starting from day 27 post disease onset and measured 3 times per week from day 18 to 40 […]; type: functional, organism-based; summary of the method: as §2
[11] = Chemical stability in pH 7.4 PBS buffer after 24 hrs by RP-UPLC-MS analysis; type: physicochemical; details: pH 7.4, 24 h; summary of the method: as §1
[12] = Half life in 20% DMSO/PBS at 100 uM at 37 degC at pH 7.4 by RP-UPLC-MS analysis; type: physicochemical; summary of the method: as §1
[13] = Apparent intrinsic clearance in human liver microsomes at 37 degC at pH 7.4 by RP-UPLC-MS analysis; type: ADME, microsome; details: read-out: CLH(app)
Summary of the method: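 Pooled human liver microsomes in PBS were preincubated for 10 min at 37 °C. Compound was added from a 10 mM DMSO stock, then NADPH from a 30 mM stock, with a no-NADPH control. Aliquots taken at 0–40 min were quenched in ice-cold MeCN, centrifuged and analyzed by UPLC-MS. CL'int was derived from the in vitro t1/2 scaled by 45 mg microsomes/g liver and 20 g liver/kg body weight.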

[14] = Chemical stability in pH 7.4 PBS buffer by RP-UPLC-MS analysis; type: physicochemical; summary of the method: as §1

With `CN(Cc1cnc2nc(N)nc(N)c2n1)c1ccc(C(=O)N[C@@H](CCC(=O)O)C(=O)O)cc1` [METHOTREXATE] the Activity (Mus musculus [1]) was “Toxic”, the Stability [2] was “Stable” and the Stability [3] was “Stable”. For the same compound, the Activity (Mus musculus [4]) was “Active”.
With `CN(Cc1cnc2nc(N)nc(N)c2n1)c1ccc(C(=O)N[C@@H](CCC(=O)N2CCSC2=O)C(=O)O)cc1` the half-life [5] was 7 h, the solubility thermodynamic at 15 h [6] was 400 µg/mL (≈ 741 µM) and the Activity (Mus musculus [7]) was “Non-Toxic”. The t1/2 [8] was 16.5 h, the t1/2 [9] was 1.7 h and the Activity (Mus musculus [10]) was “Active”. For the same compound, the Stability [11] was “Stable”, the half-life at 100 µM [12] was 116 h and the CLint scaled [13] was 1.4 mL/min/kg.
For `CN(Cc1cnc2nc(N)nc(N)c2n1)c1ccc(C(=O)N[C@@H](CCC(=O)O)C(=O)N2CCSC2=O)cc1`, the Stability [14] was “Unstable”.
